STEP inh = blocks human striatal-enriched tyrosine phosphatase. recombinant STEP, OMFP fluorogenic substrate, fluorescence. inhibition, % at 20 µM. 0.25% of 360,000 active. AID 588621;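 active = inhibition at 20 µM, scaled per plate between control wells, above about 37%, limit read from the data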
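material = STEP tyrosine phosphatase | reagent = fluorogenic phosphatase substrate OMFP at 25 µM final | doses = single compound dose of 20 µM, 1% DMSO final | schedule = 20 min reaction, room temperature, in the dark | measured by = fluorescence, 480/540 nm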
SUMO1-SIM PPI = SUMO1-SIM interaction modulation; SUMO1 binding to a labelled peptide, TR-FRET, 1 h; 0.33% of 360,000 active; P63165; inhibition, % at 20 µM; in the data active = inhibition above about 37%
DNMT1 block = inhibitors of human DNMT1; DNMT1 molecular beacon, Hinp1I cleavage, fluorescence; inhibition (reported as % activation of signal), % at 10 µM; 0.83% of 360,000 active; AID 588458; in the data active = inhibition above about 50%
Target sequence (P26358 504-1616 limits assumed): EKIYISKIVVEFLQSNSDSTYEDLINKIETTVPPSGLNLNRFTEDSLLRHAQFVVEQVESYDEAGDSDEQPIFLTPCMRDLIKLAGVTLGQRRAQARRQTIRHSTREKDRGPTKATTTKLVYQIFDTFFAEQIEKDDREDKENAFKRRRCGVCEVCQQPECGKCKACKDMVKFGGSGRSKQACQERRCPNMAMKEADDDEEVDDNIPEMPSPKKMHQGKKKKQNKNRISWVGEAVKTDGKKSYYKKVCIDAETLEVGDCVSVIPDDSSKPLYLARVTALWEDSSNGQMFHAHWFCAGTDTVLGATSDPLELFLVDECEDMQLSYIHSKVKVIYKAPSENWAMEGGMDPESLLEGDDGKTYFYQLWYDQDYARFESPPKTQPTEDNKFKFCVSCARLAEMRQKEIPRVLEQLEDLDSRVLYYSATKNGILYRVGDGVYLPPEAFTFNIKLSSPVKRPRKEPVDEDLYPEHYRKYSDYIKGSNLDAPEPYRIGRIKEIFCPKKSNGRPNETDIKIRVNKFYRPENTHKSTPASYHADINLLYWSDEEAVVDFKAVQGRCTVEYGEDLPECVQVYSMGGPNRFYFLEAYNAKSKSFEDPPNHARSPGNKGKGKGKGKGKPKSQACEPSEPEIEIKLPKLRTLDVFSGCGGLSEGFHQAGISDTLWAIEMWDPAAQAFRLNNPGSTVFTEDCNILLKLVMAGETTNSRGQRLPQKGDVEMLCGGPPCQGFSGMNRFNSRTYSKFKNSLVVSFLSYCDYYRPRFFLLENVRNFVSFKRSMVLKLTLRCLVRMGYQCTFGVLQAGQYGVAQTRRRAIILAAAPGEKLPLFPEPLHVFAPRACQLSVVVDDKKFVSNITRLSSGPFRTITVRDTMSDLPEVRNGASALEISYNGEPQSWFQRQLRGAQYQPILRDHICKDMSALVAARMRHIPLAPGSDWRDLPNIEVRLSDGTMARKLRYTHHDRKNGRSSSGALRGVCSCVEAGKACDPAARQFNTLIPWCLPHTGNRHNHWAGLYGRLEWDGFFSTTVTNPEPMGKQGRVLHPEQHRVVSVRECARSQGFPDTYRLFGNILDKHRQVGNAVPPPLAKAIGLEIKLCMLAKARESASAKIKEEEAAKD
Scp1 inh = inhibitors of human Scp-1 phosphatase | Q9GZU7 | Recombinant Scp1, phosphopeptide, malachite green phosphate absorbance | inhibition, % at 20 µM | 0.88% of 340,000 active;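 active = inhibition above about 50% at 20 µM, limit read from the data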
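Test system: SCP-1 catalytic domain; Buffer or medium: Acidic Tris acetate buffer with magnesium and detergent; Also added: Phosphorylated 17-residue peptide substrate; Compound: single 20 µM dose, 1% DMSO; Schedule: enzyme reaction 45 min at room temperature, colour 5 min, stabilisation 30 min; Signal: Phosphate-binding colour reagent, absorbance read at 630 nm.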
GRK2 inh = blocks RNA aptamer binding to human GRK2; bead flow cytometry, FAM-aptamer displacement from GRK2; inhibition of aptamer binding, % at 10 µM; 0.59% of 330,000 active;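 active = inhibition of aptamer binding above 40%, roughly 3 SD of noise, on plates passing a quality check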;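 note: median bead fluorescence of bound FAM aptamer so fluorescent compounds give negative values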
LMPTP inh = LMPTP (human) inhibition | recombinant LMPTP-A, OMFP fluorogenic substrate, fluorescence intensity | inhibition, % at 20 µM | 0.22% of 360,000 active | AID 651560;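 active = compounds that cut the enzyme signal by at least half of the control window in the single-dose screen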
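Assay system: LMPTP-A, protein tyrosine phosphatase of low molecular weight / Medium: pH 6.0 Bis-Tris buffer with DTT and Triton X-100 / Schedule: 50 min enzyme reaction at room temperature, protected from light / Measured by: endpoint fluorescence intensity from OMFP dephosphorylation / Read-out basis: % inhibition relative to no-enzyme and uninhibited control wells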
STEP inh conf = STEP (human) phosphatase inhibition, single concentration confirmation | shares compounds with STEP inh | recombinant STEP, OMFP fluorogenic substrate, fluorescence | inhibition, % at 20 µM | 32% of 520 active | AID 623866; call rule not given here
Each line names hits and unclear results; the compound was inactive in the other large screens (follow-up assays come after a bar, where shown). A selection: hits, their analogues and other compounds. The true share with any hit is near 2.2%.

CSc1ccc(C(=S)N2CCN(Cc3ccccc3)CC2)cc1	STEP inh 52.5 | STEP inh conf inactive
O=C(Cc1csc(-c2ccccc2)n1)NCC(=O)Nc1ccc(F)c(F)c1F	none
O=C(C[C@@H]1CC[C@@H]2[C@H](COC[C@H](O)CN2C(=O)Nc2ccc(F)cc2)O1)NCCc1ccncc1	none (no result: STEP inh, DNMT1 block, Scp1 inh, GRK2 inh)
COc1cc(/C=C2/C(=O)NN(c3cccc(C)c3)C2=O)cc([N+](=O)[O-])c1O	STEP inh 50.9, DNMT1 block 58.2 | STEP inh conf 44.8
CC(=O)c1cccc(NC(=O)CSCc2ccc(Br)cc2)c1	none
COc1ccc(N2CCN(C(c3cccs3)C(C)NC(=O)C(=O)N3CCCC3)CC2)cc1 (stereo not drawn)	STEP inh 59.6 | STEP inh conf inactive
CN1CCC(N2CCN(C3CN(Cc4ccc(F)cc4)S(=O)(=O)C3)CC2)CC1 (stereo not drawn)	none (no result: Scp1 inh, GRK2 inh)
Cc1ccccc1COc1cccc(/C=N/NC(=O)c2nnn(-c3nonc3N)c2C)c1	STEP inh 91.1 | STEP inh conf inactive
Clc1ccc(Cl)c(-c2nc(-c3ccncc3)no2)c1	STEP inh 44.0 | STEP inh conf 11.8
Cc1ccc(Nc2nnc(-c3ccc4c(c3)OCO4)o2)c(C)c1	STEP inh 48.1 | STEP inh conf inactive
CN(C)Cc1cn(CC[C@@H]2CC[C@@H](NC(=O)Nc3ccccc3F)[C@@H](CO)O2)nn1	none (no result: STEP inh, DNMT1 block, Scp1 inh, GRK2 inh)
CCOC(=O)Cn1nc(-c2ccc(Cl)cc2)cc1N	none
O=C1NC(=Nc2cccnc2)S/C1=C\c1cccc(F)c1	STEP inh 57.0 | STEP inh conf inactive
CCOC(=O)N1CCC(N(CCN(C)C)C(=S)Nc2ccc(Oc3ccccc3)cc2)CC1	STEP inh 91.6 | STEP inh conf 61.3
COc1ccc(NC(=S)/N=C(\N)Nc2nc(C)c3ccc(C)cc3n2)cc1	none
Cn1cc(P(=O)(N2CCOCC2)N2CCOCC2)cc1P(=S)(N1CCOCC1)N1CCOCC1	STEP inh 61.7 | STEP inh conf inactive
c1ccc(OCCNc2nc(NCC3CC3)nc3cc(-c4ccccc4)sc23)cc1	STEP inh 43.0 (no result: Scp1 inh, GRK2 inh) | STEP inh conf inactive
COC(=O)c1ccc([N+](=O)[O-])cc1N1C(=O)C2C3CCC(C3)C2C1=O (stereo not drawn)	STEP inh 63.8 | STEP inh conf inactive
COc1ccc(/C=C/C(=O)c2ccccc2O)cc1CN1CCOCC1	STEP inh 52.3 | STEP inh conf inactive
COC(=O)C[C@H]1CC[C@H](NC(=O)c2ccc(F)cc2)[C@@H](CO)O1	none (no result: STEP inh, DNMT1 block, Scp1 inh, GRK2 inh)
COC(=O)c1ccc(COC(=O)CCc2nc(-c3ccccc3)c(-c3ccccc3)o2)cc1	STEP inh 37.6 | STEP inh conf inactive
COc1ccc(/C=N/NC(=O)c2nnn(-c3nonc3N)c2CN(C)c2ccccc2)cc1	STEP inh 72.7 | STEP inh conf inactive
COc1ccc(-c2c(C(C)=O)c(C)nc3sc4c(=O)[nH]nnc4c23)cc1	none
CCC(=O)N1CCC1(C)C(=O)Nc1ccccc1 (stereo not drawn)	none (no result: Scp1 inh, GRK2 inh)
O=C(c1[nH]c(C(F)(F)F)nc1-c1ccccc1)N1CCc2ccccc2C1	none (no result: Scp1 inh, GRK2 inh)
COc1ccccc1/C=N/NC(=O)c1ccc(NC(=O)c2cccc([N+](=O)[O-])c2)cc1	none (no result: STEP inh, SUMO1-SIM PPI, DNMT1 block, Scp1 inh, LMPTP inh)
C=CCn1c(=O)c(C(=O)Nc2ccc(C)cc2)c(O)c2ccccc21	none
O=C(N/N=C/c1ccccn1)c1ccc(Br)cc1	STEP inh 72.5 | STEP inh conf inactive
COc1ccc(-c2n[nH]nc2C2=CC(=O)CC(C)(C)C2)cc1	none (no result: Scp1 inh, GRK2 inh)
CC(C)NC(=S)NNc1ncnc2sc3c(c12)CC(C)(C)OC3	none
